The source of these data is ChEMBL document CHEMBL4145562, “Bioactivity-Guided Isolation of Potential Antidiabetic and Antihyperlipidemic Compounds from Trigonella stellata” (J Nat Prod, 2018).

Active and inactive are the calls of the source. No cut-off for these calls is given here.

Common to all, as to assay type: cell-based
For assay [1], the target named is T1, Peroxisome proliferator-activated receptor alpha (Homo sapiens) (UniProt Q07869).
T1 sequence (whole entry): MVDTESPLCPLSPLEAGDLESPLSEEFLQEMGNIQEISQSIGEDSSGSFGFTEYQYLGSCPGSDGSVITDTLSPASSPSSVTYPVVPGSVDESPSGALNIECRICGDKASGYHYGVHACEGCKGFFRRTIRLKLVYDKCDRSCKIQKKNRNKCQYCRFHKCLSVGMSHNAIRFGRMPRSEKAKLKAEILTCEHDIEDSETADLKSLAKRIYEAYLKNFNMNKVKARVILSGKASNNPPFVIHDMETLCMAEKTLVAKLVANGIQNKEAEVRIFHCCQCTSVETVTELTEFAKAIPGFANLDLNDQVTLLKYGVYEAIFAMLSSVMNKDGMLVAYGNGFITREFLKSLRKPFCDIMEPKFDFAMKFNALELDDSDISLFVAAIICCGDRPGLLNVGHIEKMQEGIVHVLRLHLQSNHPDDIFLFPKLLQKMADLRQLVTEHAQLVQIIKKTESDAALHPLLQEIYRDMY
Description: Agonist activity at PPARalpha (unknown origin) expressed in human HepG2 cells cotransfected with PPRE X3-tk at 50 ug/ml after 24 hrs by luciferase reporter gene assay relative to control. In short, it runs like this: (§1)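 HepG2 cells grown in DMEM with 10% FBS, penicillin and streptomycin, then electroporated (160 V, single 70 ms pulse) with pSG5-PPARα plus PPRE X3-tk-luc plasmids (25 μg/1.5 mL cell suspension). Cells were plated at 5 × 10^4/well and grown 24 h, then treated for 24 h and lysed. Luciferase activity was reported as fold induction over vehicle control.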
(In general: Reporter assays use an easily measured gene product as a stand-in for the process of interest.)

Assay [2] deals with T1, Peroxisome proliferator-activated receptor alpha (Homo sapiens). Description: Agonist activity at PPARalpha (unknown origin) expressed in human HepG2 cells cotransfected with PPRE X3-tk at 25 ug/ml after 24 hrs by luciferase reporter gene assay relative to control. In short, it runs like this:
as §1

The target is the same in assay [3]. Description: Agonist activity at PPARalpha (unknown origin) expressed in human HepG2 cells cotransfected with PPRE X3-tk at 12.5 ug/ml after 24 hrs by luciferase reporter gene assay relative to control. In short, it runs like this:
as §1

For assay [4], the target named is T2, Peroxisome proliferator-activated receptor gamma (Homo sapiens) (UniProt P37231).
T2 sequence (whole entry): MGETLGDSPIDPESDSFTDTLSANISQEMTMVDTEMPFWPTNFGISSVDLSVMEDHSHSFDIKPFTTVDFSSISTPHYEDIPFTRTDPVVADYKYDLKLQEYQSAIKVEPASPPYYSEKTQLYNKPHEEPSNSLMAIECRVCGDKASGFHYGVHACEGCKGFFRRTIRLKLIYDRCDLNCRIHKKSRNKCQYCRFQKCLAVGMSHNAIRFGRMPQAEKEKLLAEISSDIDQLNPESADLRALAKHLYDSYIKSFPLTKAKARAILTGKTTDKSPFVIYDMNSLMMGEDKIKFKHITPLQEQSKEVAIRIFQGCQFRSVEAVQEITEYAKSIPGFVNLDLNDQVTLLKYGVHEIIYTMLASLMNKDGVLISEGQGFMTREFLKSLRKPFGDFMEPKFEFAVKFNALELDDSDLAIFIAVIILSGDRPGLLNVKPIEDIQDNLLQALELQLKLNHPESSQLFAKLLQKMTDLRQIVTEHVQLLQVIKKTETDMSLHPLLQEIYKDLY
Description: Agonist activity at PPARgamma (unknown origin) expressed in human HepG2 cells cotransfected with PPREaP2-tk at 50 ug/ml after 24 hrs by luciferase reporter gene assay relative to control. In short, it runs like this: (§2)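 Rat PPARγ (pCMV-rPPARγ) was co-electroporated with the pPPREaP2-tk-luc reporter (25 μg/1.5 mL cell suspension; 160 V, one 70 ms pulse) into HepG2 cells kept in DMEM/10% FBS with antibiotics. Cells were seeded at 5 × 10^4/well for 24 h, then exposed to samples for 24 h. Luciferase was read in lysates and expressed as fold induction relative to vehicle.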

Assay [5] concerns the target T2, Peroxisome proliferator-activated receptor gamma (Homo sapiens). Description: Agonist activity at PPARgamma (unknown origin) expressed in human HepG2 cells cotransfected with PPREaP2-tk at 25 ug/ml after 24 hrs by luciferase reporter gene assay relative to control. In short, it runs like this: as §2
The target is the same in assay [6]. Description: Agonist activity at PPARgamma (unknown origin) expressed in human HepG2 cells cotransfected with PPREaP2-tk at 12.5 ug/ml after 24 hrs by luciferase reporter gene assay relative to control. Summed up: as §2
The target in assay [7] is T1, Peroxisome proliferator-activated receptor alpha (Homo sapiens). Description: Agonist activity at PPARalpha (unknown origin) expressed in human HepG2 cells cotransfected with PPRE X3-tk at 1.45 ug/ml after 24 hrs by luciferase reporter gene assay relative to control. In short, it runs like this: as §1

As for `COc1ccc2c(c1)OC(OC)C(c1ccc(O)cc1O)[C@H]2O` (single isomer, unassigned), the outcome in assay [1], in assay [4], in assay [5] and in assay [6] was inactive. Further, the results for the fold change (FC) in assay [2] and in assay [3] were 2 and 1.93, respectively.
Take `COc1ccc2c(c1)OC[C@@H](c1ccc(O[C@@H]3O[C@H](CO)[C@@H](O)[C@H](O)[C@H]3O)cc1O)[C@@H]2O`: the fold change (FC) in assay [1] is 1.67; in assay [2], 1.32; in assay [3] it was 1.14; in assay [4], 1.74; in assay [5], 1.36; in assay [6] it was 1.22.
With `O=C(O)CCc1ccccc1O[C@@H]1O[C@H](CO)[C@@H](O)[C@H](O)[C@H]1O`, the result in assay [1], in assay [2], in assay [3], in assay [4], in assay [5] and in assay [6] was inactive.
In the case of `COc1ccc2c(c1)OC[C@H](c1ccc(O)cc1O)[C@H]2O`, the fold change (FC) in assay [1] was found to be 2.25; in assay [2], 1.88; in assay [3], 1.29. Besides, the outcome in assay [4], in assay [5] and in assay [6] was inactive.
Turning to `CC(C)(Oc1ccc(C2CC2(Cl)Cl)cc1)C(=O)O` (centres undefined), the fold change (FC) in assay [7] was found to be 2.2.
On to `C[C@@H]1O[C@@H](Oc2cc(O)c3c(=O)c(O[C@@H]4O[C@@H](C)[C@H](O)[C@@H](O)[C@H]4O)c(-c4ccc(O)c(O)c4)oc3c2)[C@H](O)[C@H](O)[C@H]1O`, for which the result in assay [1], in assay [2], in assay [3], in assay [4], in assay [5] and in assay [6] was inactive.
In the case of `C[C@@H]1O[C@@H](O[C@H]2[C@H](O[C@H]3[C@H](O[C@H]4CC[C@@]5(C)[C@@H](CC[C@]6(C)[C@@H]5CC=C5[C@@H]7CC(C)(C)C[C@@H](O)[C@]7(C)CC[C@]56C)[C@@]4(C)CO)O[C@H](C(=O)O)[C@@H](O)[C@@H]3O)O[C@H](CO)[C@H](O)[C@@H]2O)[C@H](O)[C@H](O)[C@H]1O`, the outcome in assay [1], in assay [2] and in assay [3] was inactive. In addition, the values for the fold change (FC) in assay [4], in assay [5] and in assay [6] were 1.79, 1.36 and 1.22, respectively.
Take `O=C(O)c1ccc(O)cc1`: the outcome in assay [1], in assay [2] and in assay [3] was inactive. Also, the values for the fold change (FC) in assay [4], in assay [5] and in assay [6] were 1.35, 0.9 and 1, respectively.
For the molecule `O=c1cc(-c2ccc(O)cc2)oc2cc(O)ccc12`, the outcome in assay [1], in assay [2], in assay [3], in assay [4], in assay [5] and in assay [6] was inactive.
